Here are results for six compounds from ChEMBL document CHEMBL3351508, “Second-generation antibacterial benzimidazole ureas: discovery of a preclinical candidate with reduced metabolic liability” (J Med Chem, 2014).

In brackets after ≈: the same amount, converted by molar mass.

For data set [1], the system named is Staphylococcus aureus. Description: Antibacterial activity against Staphylococcus aureus ATCC 29213 by CLSI method. The data set is classed as functional. In a few lines: (§1)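 Broth microdilution MIC in liquid medium following CLSI methods, with ATCC strains. Each run was accepted only if comparator antibiotics fell within their recommended quality-control ranges for the appropriate ATCC strain.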

The test system of data set [2] is Enterococcus faecium. Put plainly: Antibacterial activity against Enterococcus faecium ATCC 49624 by CLSI method. The data set is classed as functional. Summed up:
as §1

The subject of data set [3] is Streptococcus pneumoniae. Put plainly: Antibacterial activity against Streptococcus pneumoniae ATCC 10015 by CLSI method. In kind it is functional. Summed up: as §1
In data set [4] the test system is Moraxella catarrhalis. Put plainly: Antibacterial activity against Moraxella catarrhalis ATCC 25238 by CLSI method. The data set is classed as functional. In a few lines:
as §1

The species named for data set [5] is Rattus norvegicus. Put plainly: Drug metabolism in rat assessed as reactive metabolites as rat liver protein binding per mg of protein at 100 uCi for 6 days measured on day 7. In kind it is ADME, organism-based. As to conditions: in vivo, 144 h. Summed up: (§2)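 Male rats were dosed with unlabeled compound at 90 mg/kg for 6 or 13 days, then given 100 μCi ¹⁴C-labeled compound on day 7 or 14 and killed 4 h later. Liver S9 (9000g) was washed with acetonitrile until free of unbound label and the pellet dissolved in 1 N NaOH at 60 °C. Radioactivity was counted by scintillation, normalized to Bradford protein, and expressed as pmol/mg.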

A short description of data set [6]: Inhibition of Staphylococcus aureus DNA topoisomerase-4 C2E2 using pBR322 plasmid DNA as substrate by coupled enzyme reaction assay.
The subject of data set [7] is Staphylococcus epidermidis. Put plainly: Antibacterial activity against Staphylococcus epidermidis ATCC 12228 by CLSI method. In kind it is functional. In a few lines: as §1
Data set [8] concerns Enterococcus faecalis. Description: Antibacterial activity against Enterococcus faecalis ATCC 29212 by CLSI method. The data set is classed as functional. In a few lines:
as §1

The species entered for data set [9] is Rattus norvegicus. Put plainly: Drug metabolism in rat assessed as reactive metabolites as rat liver protein binding per mg of protein at 100 uCi for 13 days measured on day 14. The data set is classed as ADME, organism-based. As to conditions: in vivo, 312 h. In a few lines:
as §2

The subject of data set [10] is Haemophilus influenzae. Put plainly: Antibacterial activity against Haemophilus influenzae ATCC 49247 by CLSI method. In kind it is functional. In a few lines:
as §1

For data set [11], the system named is Staphylococcus aureus. Description: Antibacterial activity against Staphylococcus aureus ATCC 29213 by CLSI method in presence of human 50% serum. The data set is classed as functional. In a few lines:
as §1

Data set [12] concerns the target DNA gyrase (Escherichia coli, UniProt P0AES4+P0AES6). Put plainly: Inhibition of […] Escherichia coli DNA gyrase A2B2 using pBR322 plasmid DNA as substrate by coupled enzyme reaction assay. In kind it is protein-complex assay.
A short description of data set [13]: Drug metabolism in rat assessed as metabolites in bile at 30 mg/kg, po. The data set is classed as ADME, organism-based. Also noted: dose 30 mg/kg, route oral. As to conditions: in vivo.
Data set [14] has as its system Plasma. Description: Drug metabolism in rat assessed as metabolites in plasma at 30 mg/kg, po. The data set is classed as ADME, organism-based. As to conditions: in vivo. Also noted: dose 30 mg/kg, route oral.
The nature of data set [15]: Drug metabolism in rat assessed as metabolites in feces at 30 mg/kg, po. The data set is classed as ADME, organism-based. Also noted: dose 30 mg/kg, route oral. As to conditions: in vivo.
Data set [16] has as its target Cytochrome P450 2C19 (Homo sapiens, UniProt P33261). Description: Drug metabolism in recombinant CYP2C19 (unknown origin) at 1 uM after 30 mins. In kind it is ADME. As to conditions: recombinant enzyme, 0.5 h. In a few lines:
(§3)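 Parent at 1 and 10 μM was incubated with individual recombinant CYP supersomes, with and without NADPH, for 0, 15 and 30 min. Formation of the imine metabolite was quantified by LC-MS/MS.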

For data set [17], the system named is Staphylococcus aureus. Put plainly: Antibacterial activity against methicillin-susceptible Staphylococcus aureus ATCC 29213 infected in mouse thigh assessed reduction in colony forming unit at 25 mg/kg, po bid after 72 hrs. In kind it is functional.
The target in data set [18] is Cytochrome P450 2C9 (Homo sapiens, UniProt P11712). Put plainly: Drug metabolism in recombinant CYP2C9 (unknown origin) at 1 uM after 30 mins. As to conditions: recombinant enzyme, 0.5 h. The data set is classed as ADME. In a few lines: as §3
The nature of data set [19]: Drug metabolism in rat assessed as metabolites in urine at 30 mg/kg, po. The data set is classed as ADME, organism-based. Also noted: dose 30 mg/kg, route oral. As to conditions: in vivo.
In data set [20] the target is T1, Cytochrome P450 2C8 (Homo sapiens, UniProt P10632).
T1 sequence (P10632 whole entry): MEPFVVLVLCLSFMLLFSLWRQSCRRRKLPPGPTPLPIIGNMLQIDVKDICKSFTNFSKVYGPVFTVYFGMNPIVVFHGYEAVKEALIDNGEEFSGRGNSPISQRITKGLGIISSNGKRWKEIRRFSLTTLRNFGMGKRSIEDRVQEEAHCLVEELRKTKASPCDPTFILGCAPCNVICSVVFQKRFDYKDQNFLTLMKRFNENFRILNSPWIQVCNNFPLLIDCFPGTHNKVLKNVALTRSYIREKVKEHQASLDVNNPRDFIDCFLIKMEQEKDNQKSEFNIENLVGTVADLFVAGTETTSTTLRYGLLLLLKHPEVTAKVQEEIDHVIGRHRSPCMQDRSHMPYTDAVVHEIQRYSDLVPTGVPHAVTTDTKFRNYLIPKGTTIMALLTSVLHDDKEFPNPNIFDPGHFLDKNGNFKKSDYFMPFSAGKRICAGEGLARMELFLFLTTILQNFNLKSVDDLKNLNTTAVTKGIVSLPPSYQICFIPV
Put plainly: Drug metabolism in recombinant CYP2C8 (unknown origin) at 1 uM after 30 mins. In kind it is ADME. As to conditions: recombinant enzyme, 0.5 h. In a few lines:
as §3

Data set [21] concerns the target T2, Cytochrome P450 2B6 (Homo sapiens, UniProt P20813).
T2 sequence (P20813 whole entry): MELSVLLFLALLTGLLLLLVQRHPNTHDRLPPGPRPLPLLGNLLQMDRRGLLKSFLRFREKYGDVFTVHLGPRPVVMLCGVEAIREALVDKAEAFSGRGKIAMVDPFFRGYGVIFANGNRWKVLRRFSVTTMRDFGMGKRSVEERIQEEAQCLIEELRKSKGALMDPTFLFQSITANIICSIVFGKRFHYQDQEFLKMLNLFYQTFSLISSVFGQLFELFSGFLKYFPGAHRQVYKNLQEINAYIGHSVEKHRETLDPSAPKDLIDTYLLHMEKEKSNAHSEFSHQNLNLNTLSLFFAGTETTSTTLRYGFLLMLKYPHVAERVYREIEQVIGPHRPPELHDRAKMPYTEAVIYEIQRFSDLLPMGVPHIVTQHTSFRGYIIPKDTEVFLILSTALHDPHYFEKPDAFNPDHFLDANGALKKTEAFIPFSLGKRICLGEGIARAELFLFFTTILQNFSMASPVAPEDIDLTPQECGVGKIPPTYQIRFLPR
Put plainly: Drug metabolism in recombinant CYP2B6 (unknown origin) at 1 uM after 30 mins. In kind it is ADME. As to conditions: recombinant enzyme, 0.5 h. Summed up: as §3

Data set [22] in a line: Drug metabolism in monkey liver microsomes assessed as compound formation treated with 30 uM 1-Ethyl-3-(5-(5-fluoropyridin-3-yl)-7-(pyrimidin-2-yl)-1H-benzo-[d]imidazol-2-yl)urea for 1 hr. The data set is classed as ADME, Macaca mulatta. As to conditions: rhesus monkey.
Data set [23] relates to Liver microsome. Description: Drug metabolism in human liver microsomes assessed as compound formation treated with 30 uM 1-Ethyl-3-(5-(5-fluoropyridin-3-yl)-7-(pyrimidin-2-yl)-1H-benzo-[d]imidazol-2-yl)urea for 1 hr. In kind it is ADME.
The subject of data set [24] is Liver microsome. Description: Drug metabolism in rat liver microsomes assessed as compound formation treated with 30 uM 1-Ethyl-3-(5-(5-fluoropyridin-3-yl)-7-(pyrimidin-2-yl)-1H-benzo-[d]imidazol-2-yl)urea for 1 hr. The data set is classed as ADME.
The nature of data set [25]: Drug metabolism in human liver S9 fractions assessed as compound formation treated with 30 uM 1-Ethyl-3-(5-(5-fluoropyridin-3-yl)-7-(pyrimidin-2-yl)-1H-benzo-[d]imidazol-2-yl)urea for 1 hr. The data set is classed as ADME, subcellular, Liver S9 fraction. As to conditions: s9, 1 h.
The target of data set [26] is Cytochrome P450 3A4 (Homo sapiens, UniProt P08684). Put plainly: Drug metabolism in recombinant CYP3A4 (unknown origin) assessed as compound formation treated with 1 uM 1-Ethyl-3-(5-(5-fluoropyridin-3-yl)-7-(pyrimidin-2-yl)-1H-benzo-[d]imidazol-2-yl)urea for 30 mins. In kind it is ADME. As to conditions: recombinant enzyme, 0.5 h, in the assay text read “10 uM” for “1 uM”. Summed up: as §3

The target of data set [27] is Cytochrome P450 2D6 (Homo sapiens, UniProt P10635). Put plainly: Drug metabolism in recombinant CYP2D6 (unknown origin) assessed as compound formation treated with 10 uM 1-Ethyl-3-(5-(5-fluoropyridin-3-yl)-7-(pyrimidin-2-yl)-1H-benzo-[d]imidazol-2-yl)urea for 30 mins. As to conditions: recombinant enzyme, 0.5 h.
Data set [28] deals with T3, Cytochrome P450 1A2 (Homo sapiens, UniProt P05177).
T3 sequence (P05177 whole entry): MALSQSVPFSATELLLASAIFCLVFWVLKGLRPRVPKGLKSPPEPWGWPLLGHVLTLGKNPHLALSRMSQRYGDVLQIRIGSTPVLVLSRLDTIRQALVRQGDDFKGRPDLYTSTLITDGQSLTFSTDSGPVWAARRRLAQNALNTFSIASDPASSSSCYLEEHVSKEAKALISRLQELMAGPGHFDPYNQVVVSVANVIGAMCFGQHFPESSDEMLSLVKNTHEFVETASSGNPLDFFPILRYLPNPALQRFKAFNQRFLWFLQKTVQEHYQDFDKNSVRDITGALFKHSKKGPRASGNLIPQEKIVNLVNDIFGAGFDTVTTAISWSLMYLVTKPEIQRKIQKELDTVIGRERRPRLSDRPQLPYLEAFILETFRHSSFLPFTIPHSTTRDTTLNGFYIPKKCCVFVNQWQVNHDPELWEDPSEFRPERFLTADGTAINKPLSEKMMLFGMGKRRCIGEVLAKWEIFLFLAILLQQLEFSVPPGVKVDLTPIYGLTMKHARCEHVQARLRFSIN
Description: Drug metabolism in recombinant CYP1A2 (unknown origin) assessed as compound formation treated with 10 uM 1-Ethyl-3-(5-(5-fluoropyridin-3-yl)-7-(pyrimidin-2-yl)-1H-benzo-[d]imidazol-2-yl)urea for 30 mins. As to conditions: recombinant enzyme, 0.5 h.

Sequence of Cytochrome P450 2C19 (P33261 whole entry): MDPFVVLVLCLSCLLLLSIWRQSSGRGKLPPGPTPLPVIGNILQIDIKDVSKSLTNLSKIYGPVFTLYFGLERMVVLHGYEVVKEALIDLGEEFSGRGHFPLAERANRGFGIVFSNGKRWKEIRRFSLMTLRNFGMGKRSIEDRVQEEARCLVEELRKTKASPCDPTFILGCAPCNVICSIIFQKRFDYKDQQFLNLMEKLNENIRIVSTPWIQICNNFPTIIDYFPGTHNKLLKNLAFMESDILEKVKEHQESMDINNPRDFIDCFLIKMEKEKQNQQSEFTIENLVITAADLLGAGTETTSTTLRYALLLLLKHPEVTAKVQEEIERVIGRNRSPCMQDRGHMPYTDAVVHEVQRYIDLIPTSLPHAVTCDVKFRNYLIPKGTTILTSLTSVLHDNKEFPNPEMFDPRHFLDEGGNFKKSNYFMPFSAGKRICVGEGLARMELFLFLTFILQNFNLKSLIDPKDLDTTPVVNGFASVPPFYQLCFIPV
Sequence of Cytochrome P450 2C9 (P11712 whole entry): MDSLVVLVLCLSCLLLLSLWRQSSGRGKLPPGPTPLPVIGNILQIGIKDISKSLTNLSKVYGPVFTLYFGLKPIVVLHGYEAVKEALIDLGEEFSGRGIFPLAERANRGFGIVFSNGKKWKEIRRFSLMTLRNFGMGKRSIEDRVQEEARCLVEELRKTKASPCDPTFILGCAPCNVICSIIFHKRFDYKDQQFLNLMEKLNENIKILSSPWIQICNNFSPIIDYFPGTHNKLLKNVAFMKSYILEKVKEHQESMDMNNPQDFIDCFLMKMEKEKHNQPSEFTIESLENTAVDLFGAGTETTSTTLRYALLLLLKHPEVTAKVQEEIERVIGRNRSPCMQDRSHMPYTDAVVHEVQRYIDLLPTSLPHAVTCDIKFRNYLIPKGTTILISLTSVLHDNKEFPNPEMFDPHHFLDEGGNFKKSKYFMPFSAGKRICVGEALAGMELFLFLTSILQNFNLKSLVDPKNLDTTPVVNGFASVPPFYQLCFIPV
Sequence of Cytochrome P450 2D6 (P10635 whole entry): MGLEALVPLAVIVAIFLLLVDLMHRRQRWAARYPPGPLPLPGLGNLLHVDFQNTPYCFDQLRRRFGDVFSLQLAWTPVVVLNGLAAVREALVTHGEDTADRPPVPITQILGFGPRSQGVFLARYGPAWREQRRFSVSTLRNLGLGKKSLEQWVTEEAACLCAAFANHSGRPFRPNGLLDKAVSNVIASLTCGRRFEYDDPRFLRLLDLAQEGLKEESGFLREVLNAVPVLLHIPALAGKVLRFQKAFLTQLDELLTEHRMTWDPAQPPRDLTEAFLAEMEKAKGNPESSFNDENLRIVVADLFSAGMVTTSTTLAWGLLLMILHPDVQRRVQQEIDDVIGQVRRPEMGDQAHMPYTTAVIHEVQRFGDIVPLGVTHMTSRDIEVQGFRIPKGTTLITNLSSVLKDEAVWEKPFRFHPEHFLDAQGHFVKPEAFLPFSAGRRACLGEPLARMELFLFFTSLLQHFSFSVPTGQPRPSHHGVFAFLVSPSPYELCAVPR
Sequence of Cytochrome P450 3A4 (P08684 whole entry): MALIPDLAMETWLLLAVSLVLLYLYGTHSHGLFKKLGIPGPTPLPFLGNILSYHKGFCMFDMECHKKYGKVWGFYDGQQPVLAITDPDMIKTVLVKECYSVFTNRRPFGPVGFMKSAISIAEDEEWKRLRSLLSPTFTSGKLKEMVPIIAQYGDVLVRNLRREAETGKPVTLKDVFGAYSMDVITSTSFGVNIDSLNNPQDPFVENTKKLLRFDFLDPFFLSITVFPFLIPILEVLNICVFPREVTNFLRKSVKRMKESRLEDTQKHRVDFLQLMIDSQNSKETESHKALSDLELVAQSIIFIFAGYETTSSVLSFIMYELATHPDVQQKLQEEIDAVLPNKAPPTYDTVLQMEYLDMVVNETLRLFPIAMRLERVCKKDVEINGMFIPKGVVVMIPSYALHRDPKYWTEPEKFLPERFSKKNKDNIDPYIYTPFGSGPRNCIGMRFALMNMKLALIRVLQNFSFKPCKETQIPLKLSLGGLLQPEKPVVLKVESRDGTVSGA

Take `CCNC(=O)Nc1nc2cc(-c3cnc(C(C)(C)O)nc3)c(F)c([C@H]3CCCO3)c2[nH]1`: the MIC was 0.032 µg/mL (≈ 0.0747 µM) in [1]; 0.125 µg/mL (≈ 0.292 µM) in [2]; not above 0.008 µg/mL in data set [3]; not above 0.016 µg/mL in [4]; not above 0.008 µg/mL in data set [7]; 0.032 µg/mL (≈ 0.0747 µM) in data set [8]. The MIC is 0.5 µg/mL (≈ 1.17 µM) in data set [10] and 0.25 µg/mL in data set [11]. Moreover, the Drug metabolism in data set [5] and in data set [9] was less than 5 pmol in each case. This compound also gave a Ki in data set [6] of 9 nM.
Regarding `CCNC(=O)Nc1nc2cc(-c3cnc(C(C)(C)O)nc3)cc(-c3ncccc3F)c2[nH]1`, the MIC in data set [1] is 0.031 µg/mL (≈ 0.0712 µM); in data set [3], not above 0.008 µg/mL; in data set [8] it was 0.032 µg/mL (≈ 0.0735 µM); in data set [10], 1 µg/mL (≈ 2.3 µM); in data set [11], 0.25 µg/mL. The Ki in [6] is less than 6 nM; in data set [12] it was less than 4 nM.
Consider `CCNC(=O)Nc1nc2cc(-c3cncc(F)c3)cc(-c3ncccn3)c2[nH]1`, for which the Drug metabolism entry in data set [13], in [14], in data set [15], in data set [16], in data set [18] and in data set [19] was “metabolite_notdetected” each time. Besides, the Drug metabolism entry in data set [20] and in [21] was “metabolite_notdetected” each time. Also, the MIC in data set [1] is 0.016 µg/mL (≈ 0.0424 µM); in [3] it was not above 0.008 µg/mL; in data set [8] it was less than 0.008 µg/mL; in data set [10], 1 µg/mL (≈ 2.65 µM); in data set [11], 0.25 µg/mL. The log10cfu in [17] was more than 4. Further, the values for the Ki in [6] and in data set [12] were less than 6 nM and 5 nM, respectively.
For `C=CNC(=O)Nc1nc2cc(-c3cncc(F)c3)cc(-c3ncccn3)c2[nH]1`, the Drug metabolism result in data set [22], in data set [23], in data set [24] and in data set [25] was “metabolite_detected” each time.
As for `O=C(Nc1nc2cc(-c3cncc(F)c3)cc(-c3ncccn3)c2[nH]1)NC1CO1` (centres undefined), the Drug metabolism entry in data set [22], in data set [23], in data set [24] and in data set [25] was “metabolite_detected” in each case.
As for `CC1NC(=O)Nc2nc3c(-c4ncccn4)cc(-c4cncc(F)c4)cc3n21` (centres undefined), the Drug metabolism result in [22], in data set [26], in data set [23], in data set [27], in data set [24] and in data set [28] was “metabolite_detected” throughout. The Drug metabolism result in data set [25] is “metabolite_detected”.
